Results gathered from unrelated publications.
Compare with care: the assays were run in different laboratories.
Organism: Candida albicans
Effect on: microbial growth

O=C(CCCCCC[P+](c1ccccc1)(c1ccccc1)c1ccccc1)Nc1ccc(O)c(O)c1.[Br-] — MIC (broth dilution; ATCC90028; 24 h): 32 µg/mL
N=C(N)NCc1ccc(NC(=O)C23CCC(C(=O)Nc4ccc(C5=CCN(C(=N)N)CC5)cc4)(CC2)CC3)cc1 — MIC (broth dilution; 48 h, clinical isolate): 0.2 µg/mL
O=C(Cc1ccc(O)c(O)c1)NCCCCCCCC[P+](c1ccccc1)(c1ccccc1)c1ccccc1.[Br-] — MIC (broth dilution; ATCC90028; 24 h): > 32 µg/mL
CC1=NN(CNc2ccccc2[N+](=O)[O-])C(=O)C1=NNn1c(-c2ccccc2)nc2ccccc2c1=O — MIC (broth dilution): 50.4 µM
O=C(CCCCCCCC[P+](c1ccccc1)(c1ccccc1)c1ccccc1)Nc1cc(O)c(O)c(O)c1.[Br-] — MIC (broth dilution; ATCC90028; 24 h): > 32 µg/mL
COc1cc(-c2ccccc2)cc(C(C)C#Cc2c(C)nc(N)nc2N)c1 (racemic) — MIC (resazurin): 250 µM
C[C@@H]1[C@H](O)[C@@H](C)/C=C/C=C/C=C/C=C/C=C/C=C/C=C/[C@H](O[C@@H]2O[C@H](C)[C@@H](O)[C@H](N)[C@@H]2O)C[C@@H]2O[C@](O)(C[C@@H](O)C[C@@H](O)[C@H](O)CC[C@@H](O)C[C@@H](O)CC(=O)O[C@H]1C)C[C@H](O)[C@H]2C(=O)O — MIC (broth dilution): 0.25 µg/mL
CC[C@@H]([C@H](C)O)n1ncn(-c2ccc(N3CCN(c4ccc(OC[C@@H]5CO[C@@](Cn6cncn6)(c6ccc(F)cc6F)C5)cc4)CC3)cc2)c1=O — MIC (ATCC10231; 72 h): < 0.3 µM
O=C(CCc1cc(O)c(O)c(O)c1)NCCCCCCCC[P+](c1ccccc1)(c1ccccc1)c1ccccc1.[Br-] — MIC (broth dilution; ATCC90028; 24 h): > 32 µg/mL
CC1=NN(CNc2ccc(Cl)cc2)C(=O)C1=NNn1c(-c2ccccc2)nc2ccccc2c1=O — MIC (broth dilution): 51.5 µM
OC(Cn1cncn1)(Cn1cncn1)c1ccc(F)cc1F — MIC (SC5314): 2 µg/mL
CC1=NN(CNC(=O)c2ccccn2)C(=O)C1=NNn1c(-c2ccccc2)nc2ccccc2c1=O — MIC (broth dilution): 104 µM
CCOC(=O)CON — MIC (SC5314): 32 µg/mL
O=C(CCCCCC[P+](c1ccccc1)(c1ccccc1)c1ccccc1)Nc1cc(O)c(O)c(O)c1.[Br-] — MIC (broth dilution; ATCC90028; 24 h): > 32 µg/mL
CC1=NN(CNc2ccc(C(=O)O)cc2)C(=O)C1=NNn1c(-c2ccccc2)nc2ccccc2c1=O — MIC (broth dilution): 50.5 µM
